Measurements from ChEMBL document CHEMBL3352597, “Heck products of parthenolide and melampomagnolide-B as anticancer modulators that modify cell cycle progression” (Eur J Med Chem, 2014).
The source made the active and inactive calls. No cut-off for these calls is given here.

Legend:
Assay type in all cases: functional
T47D = experiment: Anticancer activity against human T47D cells
Procedure, shortened: (§1)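 NCI 60 human tumour cell line screen. A single-concentration pre-screen was run at 10^-5 M. Compounds selected from it were then tested at five concentrations, 10^-4 to 10^-8 M. Dose-response curves plotted cytotoxic effect against log10 of the drug concentration for each cell line. GI50 is the molar concentration giving 50% growth inhibition, and LC50 the concentration killing 50% of cells.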

K562 = experiment: Anticancer activity against human K562 cells
Procedure, shortened: (§2)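 NCI 60 human cancer cell line panel, multiple-dose testing at five concentrations (10^-4, 10^-5, 10^-6, 10^-7 and 10^-8 M). Dose-response curves plot cytotoxic effect against log10 of drug concentration for each cell line. GI50 is the molar concentration giving 50% growth inhibition; LC50 is the concentration killing 50% of cells.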

SK-MEL-5 = experiment: Anticancer activity against human SK-MEL-5 cells; procedure, shortened: as §2
[1] = Anticancer activity against human UACC257 cells; procedure, shortened: as §1
[2] = Anticancer activity against human RPMI8226 cells; procedure, shortened: as §2
NCI-H23 = experiment: Anticancer activity against human NCI-H23 cells; procedure, shortened: as §2
MDA-MB-231 = experiment: Anticancer activity against human MDA-MB-231 cells; procedure, shortened: as §2
[3] = Anticancer activity against human NCI-ADR-RES cells; procedure, shortened: as §2
[4] = Anticancer activity against human OVCAR5 cells; procedure, shortened: as §2
[5] = Anticancer activity against human PC3 cells; procedure, shortened: as §2
SK-MEL-2 = experiment: Anticancer activity against human SK-MEL-2 cells; procedure, shortened: as §2
TK-10 = experiment: Anticancer activity against human TK10 cells; procedure, shortened: as §1
SK-MEL-28 = experiment: Anticancer activity against human SK-MEL-28 cells; procedure, shortened: as §2
SF-268 = experiment: Anticancer activity against human SF268 cells; procedure, shortened: as §2
SW-620 = experiment: Anticancer activity against human SW620 cells; procedure, shortened: as §1
[6] = Anticancer activity against human Hs 578T cells; procedure, shortened: as §2
NCI-H522 = experiment: Anticancer activity against human NCI-H522 cells; procedure, shortened: as §2
[7] = Anticancer activity against human MOLT4 cells; procedure, shortened: as §2
CAKI-1 = experiment: Anticancer activity against human CAKI-1 cells; procedure, shortened: as §2
[8] = Anticancer activity against human OVCAR3 cells; procedure, shortened: as §2
[9] = Anticancer activity against human LOXIMVI cells; conditions: LOX IMVI; procedure, shortened: as §2
IGROV-1 = experiment: Anticancer activity against human IGROV1 cells; procedure, shortened: as §2
[10] = Anticancer activity against human HCT15 cells; procedure, shortened: as §2
[11] = Anticancer activity against human HCT116 cells; procedure, shortened: as §2
786-0 = experiment: Anticancer activity against human 786-0 cells; procedure, shortened: as §2
KM12 = experiment: Anticancer activity against human KM12 cells; procedure, shortened: as §2
ACHN = experiment: Anticancer activity against human ACHN cells; procedure, shortened: as §2
MCF7 = experiment: Anticancer activity against human MCF7 cells; procedure, shortened: as §2
NCI-H226 = experiment: Anticancer activity against human NCI-H226 cells; procedure, shortened: as §2
[12] = Anticancer activity against human COLO205 cells; procedure, shortened: as §2
[13] = Anticancer activity against human HCC2998 cells; procedure, shortened: as §2
M14 = experiment: Anticancer activity against human M14 cells; procedure, shortened: as §2
[14] = Anticancer activity against human UACC62 cells; procedure, shortened: as §1
[15] = Anticancer activity against human OVCAR4 cells; procedure, shortened: as §2
DU-145 = experiment: Anticancer activity against human DU145 cells after 48 hrs; conditions: DU-145, 48 h; procedure, shortened: as §2
NCI-H322M = experiment: Anticancer activity against human NCI-H322M cells after 48 hrs; procedure, shortened: as §2
Malme-3M = experiment: Anticancer activity against human MALME-3M cells; procedure, shortened: as §2
SR = experiment: Anticancer activity against human SR cells; procedure, shortened: as §1
[16] = Anticancer activity against human OVCAR8 cells; procedure, shortened: as §2
SN12C = experiment: Anticancer activity against human SN12C cells; procedure, shortened: as §2
[17] = Anticancer activity against human SF295 cells; procedure, shortened: as §2
HOP-62 = experiment: Anticancer activity against human HOP62 cells; procedure, shortened: as §2
[18] = Anticancer activity against human UO31 cells; procedure, shortened: as §1
[19] = Anticancer activity against human RXF393 cells; procedure, shortened: as §2
A498 = experiment: Anticancer activity against human A498 cells; procedure, shortened: as §2
U-251 = experiment: Anticancer activity against human U251 cells; procedure, shortened: as §1
SNB-19 = experiment: Anticancer activity against human SNB19 cells; procedure, shortened: as §2
[20] = Anticancer activity against human SF539 cells; procedure, shortened: as §2
SNB-75 = experiment: Anticancer activity against human SNB75 cells; procedure, shortened: as §1
MDA-MB-468 = experiment: Anticancer activity against human MDA-MB-468 cells; procedure, shortened: as §2
HL-60(TB) = experiment: Anticancer activity against human HL-60(TB) cells; procedure, shortened: as §2
[21] = Anticancer activity against human SKOV3 cells; procedure, shortened: as §2
[22] = read-out: LC50 (the source's name)

With `C/C1=C\CC[C@@]2(C)O[C@@H]2[C@H]2OC(=O)/C(=C/c3ccsc3)[C@@H]2CC1` the GI50 (T47D) was 29.5 µM, the CC50 (T47D; [22]) was greater than 100 µM and the GI50 (K562) was 25.2 µM. It also gave a CC50 (K562; [22]) greater than 100 µM, a GI50 (SK-MEL-5) of 16.3 µM and an LC50 (SK-MEL-5) of 60.4 µM. It also gave a GI50 ([1]; UACC-257) of 16.6 µM, a CC50 ([1]; UACC-257, read-out: LC50 (the source's name)) greater than 100 µM and a GI50 ([2]; RPMI-8226) of 19.7 µM. It also gave a CC50 ([2]; RPMI-8226, read-out: LC50 (the source's name)) greater than 100 µM, a GI50 (NCI-H23) of 23 µM and a CC50 (NCI-H23; [22]) greater than 100 µM. It also gave a GI50 (MDA-MB-231) of 16 µM, an LC50 (concentration killing 50% of cells) (MDA-MB-231) of 81.8 µM and a GI50 [3] of 23.6 µM. It also gave a CC50 [3, 22] greater than 100 µM, a GI50 ([4]; OVCAR-5) of 48.1 µM and a CC50 ([4]; OVCAR-5, read-out: LC50 (the source's name)) greater than 100 µM. The GI50 ([5]; PC-3) was 22.7 µM, the CC50 ([5]; PC-3, read-out: LC50 (the source's name)) was greater than 100 µM and the GI50 (SK-MEL-2) was “inactive”. For the same compound, the LC50 (SK-MEL-2) was “inactive”, the GI50 (TK-10) was 34.7 µM and the CC50 (TK-10; [22]) was greater than 100 µM. It also gave a GI50 (SK-MEL-28) of 29.4 µM, a CC50 (SK-MEL-28; [22]) greater than 100 µM and a GI50 (SF-268) of 21.3 µM. It also gave a CC50 (SF-268; [22]) greater than 100 µM, a GI50 (SW-620) of 22.9 µM and a CC50 (SW-620; [22]) greater than 100 µM. For the same compound, the GI50 [6] was 21.5 µM, the CC50 [6, 22] was greater than 100 µM and the GI50 (NCI-H522) was 5.44 µM. For the same compound, the CC50 (NCI-H522; [22]) was 59.7 µM, the GI50 ([7]; MOLT-4) was 25.7 µM and the CC50 ([7]; MOLT-4, read-out: LC50 (the source's name)) was greater than 100 µM. For the same compound, the GI50 (CAKI-1) was 30.9 µM, the CC50 (CAKI-1; [22]) was greater than 100 µM and the GI50 ([8]; OVCAR-3) was 20.5 µM. For the same compound, the CC50 ([8]; OVCAR-3, read-out: LC50 (the source's name)) was greater than 100 µM, the GI50 [9] was 18 µM and the CC50 [9, 22] was 71.2 µM. The GI50 (IGROV-1) was 27.9 µM, the CC50 (IGROV-1; [22]) was greater than 100 µM and the GI50 ([10]; HCT-15) was 22.6 µM. The CC50 ([10]; HCT-15, read-out: LC50 (the source's name)) was greater than 100 µM, the GI50 ([11]; HCT-116) was 28.3 µM and the CC50 ([11]; HCT-116, read-out: LC50 (the source's name)) was greater than 100 µM. It also gave a GI50 (786-0) of 35.7 µM, a CC50 (786-0; [22]) greater than 100 µM and a GI50 (KM12) of 20.4 µM. For the same compound, the CC50 (KM12; [22]) was 86.7 µM, the GI50 (ACHN) was 32.8 µM and the CC50 (ACHN; [22]) was greater than 100 µM. It also gave a GI50 (MCF7) of 20 µM, a CC50 (MCF7; [22]) greater than 100 µM and a GI50 (NCI-H226) of 30.2 µM. It also gave a CC50 (NCI-H226; [22]) greater than 100 µM, a GI50 ([12]; COLO 205) of 22.6 µM and a CC50 ([12]; COLO 205, read-out: LC50 (the source's name)) of 90.9 µM. For the same compound, the GI50 ([13]; HCC 2998) was 33.8 µM, the CC50 ([13]; HCC 2998, read-out: LC50 (the source's name)) was greater than 100 µM and the GI50 (M14) was 20.5 µM. The CC50 (M14; [22]) was greater than 100 µM, the GI50 ([14]; UACC-62) was 13.8 µM and the CC50 ([14]; UACC-62, read-out: LC50 (the source's name)) was 76.6 µM. It also gave a GI50 ([15]; OVCAR-4) of 24.3 µM, a CC50 ([15]; OVCAR-4, read-out: LC50 (the source's name)) greater than 100 µM and a GI50 (DU-145) of 25.7 µM. It also gave a CC50 (DU-145; [22]) greater than 100 µM, a GI50 (NCI-H322M) of 44.7 µM and a CC50 (NCI-H322M; [22]) greater than 100 µM. It also gave a GI50 (Malme-3M) of 22.5 µM, a CC50 (Malme-3M; [22]) greater than 100 µM and a GI50 (SR) of 20.7 µM. The CC50 (SR; [22]) was greater than 100 µM, the GI50 ([16]; OVCAR-8) was 26.9 µM and the CC50 ([16]; OVCAR-8, read-out: LC50 (the source's name)) was greater than 100 µM. The GI50 (SN12C) was 25.8 µM, the CC50 (SN12C; [22]) was greater than 100 µM and the GI50 ([17]; SF-295) was 28.5 µM. It also gave a CC50 ([17]; SF-295, read-out: LC50 (the source's name)) greater than 100 µM, a GI50 (HOP-62) of 35.8 µM and a CC50 (HOP-62; [22]) greater than 100 µM. The GI50 ([18]; UO-31) was 27.3 µM, the CC50 ([18]; UO-31, read-out: LC50 (the source's name)) was greater than 100 µM and the GI50 ([19]; RXF 393) was 18.1 µM. For the same compound, the CC50 ([19]; RXF 393, read-out: LC50 (the source's name)) was greater than 100 µM, the GI50 (A498) was 17.5 µM and the CC50 (A498; [22]) was greater than 100 µM. The GI50 (U-251) was 21.7 µM, the CC50 (U-251; [22]) was greater than 100 µM and the GI50 (SNB-19) was 47.6 µM. For the same compound, the CC50 (SNB-19; [22]) was greater than 100 µM, the GI50 ([20]; SF-539) was 16.1 µM and the CC50 ([20]; SF-539, read-out: LC50 (the source's name)) was 62.2 µM. For the same compound, the GI50 (SNB-75) was 21.5 µM, the CC50 (SNB-75; [22]) was greater than 100 µM and the GI50 (MDA-MB-468) was 17.7 µM. It also gave an LC50 (concentration killing 50% of cells) (MDA-MB-468) greater than 100 µM, a GI50 (HL-60(TB)) of 21.7 µM and a CC50 (HL-60(TB); [22]) of 99.9 µM. For the same compound, the GI50 ([21]; SK-OV-3) was 44.9 µM and the CC50 ([21]; SK-OV-3, read-out: LC50 (the source's name)) was greater than 100 µM.
